Laboratory results: ChEMBL document CHEMBL3745614, “Potent and selective N-(4-sulfamoylphenyl)thiourea-based GPR55 agonists” (Eur J Med Chem, 2016)

Legend:
[1] = biological target: T1, Fatty-acid amide hydrolase 1 (Homo sapiens) (UniProt O00519); assay: Inhibition of human FAAH expressed in African green monkey COS-7 cell membranes using [3H]-AEA as substrate assessed as residual activity at 10 uM preincubated for 10 mins followed by substrate addition measured after 10 mins by liquid scintillation counting analysis relative to control
T1 sequence (whole entry): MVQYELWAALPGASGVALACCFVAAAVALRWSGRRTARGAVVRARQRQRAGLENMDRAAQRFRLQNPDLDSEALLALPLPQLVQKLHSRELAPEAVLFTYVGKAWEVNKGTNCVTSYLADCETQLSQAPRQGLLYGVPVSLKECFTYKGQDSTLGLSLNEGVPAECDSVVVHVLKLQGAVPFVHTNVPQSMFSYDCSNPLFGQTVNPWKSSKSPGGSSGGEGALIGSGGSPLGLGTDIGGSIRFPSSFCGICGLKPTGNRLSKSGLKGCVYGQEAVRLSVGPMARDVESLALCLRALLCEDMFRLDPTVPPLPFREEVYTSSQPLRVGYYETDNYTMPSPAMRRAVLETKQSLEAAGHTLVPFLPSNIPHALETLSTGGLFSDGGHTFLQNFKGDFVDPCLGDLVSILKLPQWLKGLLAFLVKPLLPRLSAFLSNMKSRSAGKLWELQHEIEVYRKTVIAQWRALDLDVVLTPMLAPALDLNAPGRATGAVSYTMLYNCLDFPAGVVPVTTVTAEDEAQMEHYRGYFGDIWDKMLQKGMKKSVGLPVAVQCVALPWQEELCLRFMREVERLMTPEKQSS
In short: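 Membranes of COS-7 cells overexpressing hFAAH, 1 μg protein per incubation. Substrate 20 μM AEA including 10 nM [3H]AEA (60 Ci/mmol). Compounds tested at 10 μM.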

[2] = biological target: T2, G-protein coupled receptor 55 (Homo sapiens, UniProt Q9Y2T6); assay: Agonist activity at human GPR55 expressed in HEK293 cells assessed as calcium signalling by fura 2-based digital epifluorescence microscopy; format: functional, cell-based
T2 sequence (Q9Y2T6 whole entry, the tested form may be a part): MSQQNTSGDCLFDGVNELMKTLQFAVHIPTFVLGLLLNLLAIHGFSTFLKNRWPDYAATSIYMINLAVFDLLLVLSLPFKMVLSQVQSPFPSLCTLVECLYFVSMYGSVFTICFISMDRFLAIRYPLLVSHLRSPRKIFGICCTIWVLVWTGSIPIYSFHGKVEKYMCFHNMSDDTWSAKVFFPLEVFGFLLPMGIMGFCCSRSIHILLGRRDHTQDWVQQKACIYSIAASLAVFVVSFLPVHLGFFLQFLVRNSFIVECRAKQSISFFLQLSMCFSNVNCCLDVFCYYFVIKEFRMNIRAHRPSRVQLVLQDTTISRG
In short: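 HEK293 cells stably expressing GPR55, grown on poly-L-lysine coated glass coverslips and serum-starved overnight. Compounds applied by bath perfusion in HEPES-buffered saline at 30-32 °C. Single-cell fura 2 ratiometric imaging (350/380 nm) every 5 s. Peak responses pooled from 24 cells (12 random cells from each of two experiments) per concentration; EC50 with 95% CI from concentration-response curves. ARA-LPI used as reference agonist.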

[3] = biological target: T2, G-protein coupled receptor 55; assay: Agonist activity at human GPR55 expressed in CHOK1 cells at 10 uM by pathHunter beta-arrestin assay relative to LPI; format: cell-based; conditions: CHO-K1
In short: (§1)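 PathHunter eXpress GPR55 CHO-K1 β-arrestin kit run per the kit protocol, compounds screened at 10 μM. Luminescence read and expressed as percentage of the signal from bovine liver LPI at 1 μM. Mean with range of two experiments, each done in duplicate.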

[4] = biological target: Cannabinoid receptor 2 (Homo sapiens) (UniProt P34972); assay: Agonist activity at CBR2 (unknown origin) assessed as [35S]GTPgammaS binding at 10 uM by […] assay relative to control; format: functional
Sequence of Cannabinoid receptor 2 (Homo sapiens) (P34972 whole entry): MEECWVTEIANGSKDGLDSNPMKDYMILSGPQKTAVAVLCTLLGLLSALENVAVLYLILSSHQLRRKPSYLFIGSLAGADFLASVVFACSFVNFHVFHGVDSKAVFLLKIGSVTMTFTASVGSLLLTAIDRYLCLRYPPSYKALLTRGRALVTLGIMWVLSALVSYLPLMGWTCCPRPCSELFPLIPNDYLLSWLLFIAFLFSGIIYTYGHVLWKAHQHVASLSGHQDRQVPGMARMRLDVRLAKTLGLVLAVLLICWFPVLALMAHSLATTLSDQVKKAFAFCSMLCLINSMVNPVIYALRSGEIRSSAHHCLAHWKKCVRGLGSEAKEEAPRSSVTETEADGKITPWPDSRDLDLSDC

[5] = biological target: T3, Lysophosphatidylserine lipase ABHD12 (Homo sapiens) (UniProt Q8N2K0); assay: Inhibition of human ABHD12 expressed in […] cells using 2-AG as substrate assessed as glycerol liberation at 1 uM preincubated for 30 mins followed by 2-AG addition measured for 90 mins by fluorescent glycerol assay relative to control; format: cell-based; set-up: scale not given: the % may be the effect or the level left
T3 sequence (whole entry): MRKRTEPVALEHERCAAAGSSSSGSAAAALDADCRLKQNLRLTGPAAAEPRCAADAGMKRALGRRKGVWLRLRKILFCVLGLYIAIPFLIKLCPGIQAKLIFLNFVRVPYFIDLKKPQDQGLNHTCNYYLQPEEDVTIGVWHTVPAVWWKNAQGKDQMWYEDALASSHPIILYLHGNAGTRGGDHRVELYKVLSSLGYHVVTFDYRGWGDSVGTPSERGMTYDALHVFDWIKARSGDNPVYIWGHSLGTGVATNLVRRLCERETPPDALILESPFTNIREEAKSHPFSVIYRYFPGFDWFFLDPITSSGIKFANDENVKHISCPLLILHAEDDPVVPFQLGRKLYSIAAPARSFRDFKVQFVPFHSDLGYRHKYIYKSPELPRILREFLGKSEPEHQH
In short: (§2)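 Lysates of HEK293 cells transiently overexpressing hABHD6 or hABHD12, 0.3 μg protein/well. Pretreated 30 min with DMSO or compound, then 2-AG added (12.5 μM final). Glycerol release coupled enzymatically to H2O2-dependent resorufin formation; fluorescence (ex 530/em 590 nm) followed kinetically for 90 min.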

[6] = biological target: T4, Monoacylglycerol lipase ABHD6 (Homo sapiens) (UniProt Q9BV23); assay: Inhibition of human ABHD6 expressed in […] cells using 2-AG as substrate assessed as glycerol liberation at 1 uM preincubated for 30 mins followed by 2-AG addition measured for 90 mins by fluorescent glycerol assay relative to control; format: cell-based; set-up: scale not given: the % may be the effect or the level left; in short: as §2
T4 sequence (whole entry): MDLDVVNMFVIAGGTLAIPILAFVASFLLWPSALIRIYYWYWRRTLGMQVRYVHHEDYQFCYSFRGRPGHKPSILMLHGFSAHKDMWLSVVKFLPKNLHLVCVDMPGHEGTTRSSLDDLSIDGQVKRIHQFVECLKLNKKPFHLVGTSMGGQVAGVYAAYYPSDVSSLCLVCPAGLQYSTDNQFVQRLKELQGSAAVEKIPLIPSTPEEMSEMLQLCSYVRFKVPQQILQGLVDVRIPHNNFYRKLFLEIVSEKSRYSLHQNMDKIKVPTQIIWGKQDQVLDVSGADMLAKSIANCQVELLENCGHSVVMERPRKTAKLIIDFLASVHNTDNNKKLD

[7] = biological target: Cannabinoid receptor 1 (Homo sapiens) (UniProt P21554); assay: Agonist activity at CBR1 (unknown origin) assessed as [35S]GTPgammaS binding at 10 uM by […] assay relative to control; format: functional
Sequence of Cannabinoid receptor 1 (Homo sapiens) (P21554 whole entry): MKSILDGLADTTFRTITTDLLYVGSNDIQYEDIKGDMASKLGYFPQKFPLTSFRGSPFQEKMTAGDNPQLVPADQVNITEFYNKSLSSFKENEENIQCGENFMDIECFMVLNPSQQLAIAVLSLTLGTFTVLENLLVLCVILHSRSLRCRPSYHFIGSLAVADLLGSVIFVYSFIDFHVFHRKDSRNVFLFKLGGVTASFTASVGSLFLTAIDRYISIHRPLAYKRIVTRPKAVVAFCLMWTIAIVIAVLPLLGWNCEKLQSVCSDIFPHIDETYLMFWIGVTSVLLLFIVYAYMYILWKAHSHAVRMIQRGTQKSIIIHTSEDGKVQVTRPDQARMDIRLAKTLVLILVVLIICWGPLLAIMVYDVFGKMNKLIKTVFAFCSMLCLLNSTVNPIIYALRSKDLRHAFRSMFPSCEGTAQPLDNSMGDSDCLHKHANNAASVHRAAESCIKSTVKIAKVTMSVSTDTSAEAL

[8] = biological target: Cannabinoid receptor 1 (Homo sapiens) (UniProt P21554); assay: Antagonist activity at human CBR1 assessed as [35S]GTPgammaS binding at 10 uM by radiometric assay relative to control; set-up: scale not given: the % may be the effect or the level left
[9] = biological target: T2, G-protein coupled receptor 55; assay: Agonist activity at human GPR55 expressed in CHOK1 cells at 10 uM by pathHunter beta-arrestin assay relative to control; format: cell-based; conditions: CHO-K1; in short: as §1
[10] = biological target: T5, Monoglyceride lipase (Homo sapiens) (UniProt Q99685); assay: Inhibition of human MGL expressed in […] cells using 2AG as substrate assessed as residual activity at 10 uM preincubated for 10 mins followed by substrate addition measured after 10 mins by HPLC analysis; format: cell-based
T5 sequence (whole entry): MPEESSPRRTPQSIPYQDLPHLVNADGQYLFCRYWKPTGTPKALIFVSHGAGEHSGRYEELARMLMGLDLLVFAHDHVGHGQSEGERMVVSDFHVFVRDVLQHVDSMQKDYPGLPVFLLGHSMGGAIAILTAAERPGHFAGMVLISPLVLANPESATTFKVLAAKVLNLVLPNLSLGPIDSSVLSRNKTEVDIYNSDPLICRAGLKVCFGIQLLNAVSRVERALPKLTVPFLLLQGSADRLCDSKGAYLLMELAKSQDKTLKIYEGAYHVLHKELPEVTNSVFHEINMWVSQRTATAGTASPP
In short: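 Lysates of HEK cells overexpressing hMGL, 2.5 μg protein per incubation, substrate at 50 μM. Compounds tested at 10 μM.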

[11] = biological target: Cannabinoid receptor 2 (Homo sapiens) (UniProt P34972); assay: Antagonist activity at human CBR2 assessed as [35S]GTPgammaS binding at 10 uM by […] assay relative to control; format: functional; set-up: scale not given: the % may be the effect or the level left
[12] = biological target: T3, Lysophosphatidylserine lipase ABHD12 (Homo sapiens); assay: Inhibition of human ABHD12 expressed in […] cells using 2-AG as substrate assessed as glycerol liberation at 10 uM preincubated for 30 mins followed by 2-AG addition measured for 90 mins by fluorescent glycerol assay relative to control; format: cell-based; set-up: scale not given: the % may be the effect or the level left; in short: as §2
[13] = biological target: T4, Monoacylglycerol lipase ABHD6 (Homo sapiens); assay: Inhibition of human ABHD6 expressed in […] cells using 2-AG as substrate assessed as glycerol liberation at 10 uM preincubated for 30 mins followed by 2-AG addition measured for 90 mins by fluorescent glycerol assay relative to control; format: cell-based; set-up: scale not given: the % may be the effect or the level left; in short: as §2

Structure (SMILES) | Activity [1] [%] | EC50 [2] [nM] | Activity [3] [%] | Activity [4] [%] | Activity [5] [%] | Activity [6] [%] | Activity [7] [%] | Activity [8] [%] | Activity [9] [%] | Activity [10] [%] | Activity [11] [%] | Activity [12] [%] | Activity [13] [%]
O=C(NC(=S)Nc1ccc(S(=O)(=O)NCc2ccco2)cc1)c1ccc(-c2ccccc2)cc1 | 91 | 2 | 168 | 97 | 101 | 91 | 100 | 91 | 246 | 93 | 99 |  | 
CC(C)CNS(=O)(=O)c1ccc(NC(=S)NC(=O)c2ccc(-c3ccccc3)cc2)cc1 | 105 | 30.9 | 165 | 85 | 95 | 106 | 119 | 93 | 242 | 107 | 86 | 65 | 59
O=C(NCCc1ccccc1)c1ccc(NC(=S)NC(=O)c2ccc(-c3ccccc3)cc2)cc1 | 85 | > 10000 | 68 | 99 | 98 | 96 | 98 | 99 | 99 | 101 | 103 |  | 
Cc1ccc(CNS(=O)(=O)c2ccc(NC(=S)NC(=O)c3ccc(-c4ccccc4)cc3)cc2)cc1 | 94 | 12.4 | 148 | 118 | 103 | 100 | 105 | 102 | 220 | 100 | 103 |  | 
COc1ccc(CNS(=O)(=O)c2ccc(NC(=S)NC(=O)c3ccc(-c4ccccc4)cc3)cc2)cc1 | 94 | 7.7 | 157 | 103 | 100 | 101 | 101 | 99 | 230 | 105 | 101 |  | 
Cc1ccc(C(=O)NC(=S)Nc2ccc(S(=O)(=O)NC(C)(C)C)cc2)cc1 | 103 |  | 69 | 100 | 100 | 96 | 105 | 103 | 102 | 96 | 96 | 65 | 53
O=C(NCc1ccccc1)c1ccc(NC(=S)NC(=O)c2ccc(-c3ccccc3)cc2)cc1 | 83 | > 10000 | 67 | 111 | 100 | 96 | 116 | 91 | 100 | 103 | 88 |  | 
O=C(NC(=S)Nc1ccc(S(=O)(=O)NCCc2ccccc2)cc1)c1ccc(-c2ccccc2)cc1 | 94 | 39.2 | 117 | 94 | 101 | 99 | 103 | 91 | 173 | 99 | 103 |  | 
O=C(NC(=S)Nc1ccc(S(=O)(=O)NCc2ccc(F)cc2)cc1)c1ccc(-c2ccccc2)cc1 | 100 | 2 | 185 | 87 | 96 | 95 | 99 | 91 | 266 | 98 | 88 |  | 
CC(C)NS(=O)(=O)c1ccc(NC(=S)NC(=O)c2ccc(-c3ccccc3)cc2)cc1 | 87 |  |  | 96 | 107 | 95 | 110 | 92 | 185 | 98 | 86 | 65 | 34
C=CCN(CC=C)S(=O)(=O)c1ccc(NC(=S)NC(=O)c2ccc([N+](=O)[O-])cc2)cc1 | 97 |  | 93 | 107 | 102 | 102 | 99 | 91 | 138 | 104 | 105 | 62 | 53
C=CCNS(=O)(=O)c1ccc(NC(=S)NC(=O)c2ccc(-c3ccccc3)cc2)cc1 | 78 | 19.4 | 194 | 87 | 100 | 99 | 127 | 94 | 285 | 96 | 81 |  | 
